Assay [1] has as its system Staphylococcus aureus. The assay can be described thus: Antibacterial activity against penicillin-resistant Staphylococcus aureus incubated for 24 hrs by CLSI-based broth microdilution method. The class given is functional.
Assay [2] relates to Staphylococcus aureus. The assay can be described thus: Bactericidal activity against methicillin-resistant Staphylococcus aureus ATCC43300 assessed as reduction in number of colony forming units incubated for 24 hrs followed by re-plating and reincubation on tryptic soy agar plate for 24 hrs. Type of assay: functional.
Assay [3] concerns Staphylococcus aureus. As to the kind of experiment: Potency index, ratio of ciprofloxacin MIC to test compound MIC for antibacterial activity against methicillin-resistant Staphylococcus aureus ATCC43300 incubated for 24 hrs by CLSI-based broth microdilution method. Type of assay: functional.
Assay [4] has as its system Bacillus subtilis. The assay can be described thus: Antibacterial activity against Bacillus subtilis ATCC9372 incubated for 24 hrs by CLSI-based broth microdilution method. The class given is functional.
For assay [5], the system named is Bacillus subtilis. The assay can be described thus: Inhibition of ftsZ in Bacillus subtilis assessed as increase in enzyme polymerization kinetics measured for 30 mins by microtiter plate-based light scattering assay. The method, boiled down: (§1)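 Purified recombinant B. subtilis FtsZ was used. Polymerization was followed as light scattering in microtiter plates, read as time-dependent absorbance at 340 nm at several compound concentrations. Vehicle, CIP and LIN served as controls.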

Assay [6] concerns Staphylococcus aureus. The assay can be described thus: Bactericidal activity against Staphylococcus aureus clinical isolate assessed as reduction in number of colony forming units at 4XMIC incubated for 9 hrs by Time-kill assay. Type of assay: functional.
Assay [7] relates to Staphylococcus aureus. As to the kind of experiment: Bacteriostatic activity against Staphylococcus aureus ATCC25923 assessed as ratio of MBC to MIC. Type of assay: functional.
A further assay has as its system Pseudomonas aeruginosa. The assay can be described thus: Antibacterial activity against Pseudomonas aeruginosa ATCC27853 incubated for 24 hrs by CLSI-based broth microdilution method. Type of assay: functional.
The test system of assay [8] is Staphylococcus aureus. As to the kind of experiment: Bacteriostatic activity against methicillin-resistant Staphylococcus aureus ATCC43300 assessed as ratio of MBC to MIC. The class given is functional.
Assay [9] has as its system Staphylococcus aureus. The assay can be described thus: Antibacterial activity against Staphylococcus aureus ATCC25923 incubated for 24 hrs by CLSI-based broth microdilution method. The class given is functional.
Assay [10] relates to Staphylococcus aureus. The assay can be described thus: Bactericidal activity against Staphylococcus aureus clinical isolate assessed as reduction in number of colony forming units at 1XMIC incubated for 24 hrs by Time-kill assay. The class given is functional.
Assay [11] has as its system Staphylococcus aureus. As to the kind of experiment: Antibacterial activity against methicillin-resistant Staphylococcus aureus ATCC43300 incubated for 24 hrs by CLSI-based broth microdilution method. Type of assay: functional.
Assay [12] deals with Bacillus subtilis. As to the kind of experiment: Inhibition of ftsZ in Bacillus subtilis assessed as increase in enzyme polymerization kinetics at 5 ug/ml measured for 30 mins by microtiter plate-based light scattering assay. The following applies: dose 5.0 µg/ml. The method, boiled down:
as §1

Assay [13] concerns Staphylococcus aureus. The assay can be described thus: Bactericidal activity against penicillin-resistant Staphylococcus aureus assessed as reduction in number of colony forming units incubated for 24 hrs followed by re-plating and reincubation on tryptic soy agar plate for 24 hrs. Type of assay: functional.
The test system of assay [14] is Staphylococcus aureus. The assay can be described thus: Inhibition of FtsZ in Staphylococcus aureus clinical isolate assessed as inhibition of bacterial cell elongation by measuring bacterial cell diameter at 0.25 ug/ml incubated for 18 hrs by phase contrast microscopic analysis (reference value: 0.79 +/- 0.05 um). The following applies: dose 0.25 µg/ml.
Assay [15] relates to Staphylococcus aureus. The assay can be described thus: Potency index, ratio of linezolid MIC to test compound MIC for antibacterial activity against penicillin-resistant Staphylococcus aureus incubated for 24 hrs by CLSI-based broth microdilution method. Type of assay: functional.
The test system of assay [16] is Staphylococcus aureus. As to the kind of experiment: Potency index, ratio of PC190723 MIC to test compound MIC for antibacterial activity against penicillin-resistant Staphylococcus aureus incubated for 24 hrs by CLSI-based broth microdilution method. Type of assay: functional.
Assay [17] has as its system Staphylococcus aureus. As to the kind of experiment: Bacteriostatic activity against Staphylococcus aureus clinical isolate assessed as ratio of MBC to MIC. Type of assay: functional.
In assay [18] the test system is Staphylococcus aureus. The assay can be described thus: Bactericidal activity against Staphylococcus aureus clinical isolate assessed as reduction in number of colony forming units incubated for 24 hrs followed by re-plating and reincubation on tryptic soy agar plate for 24 hrs. The class given is functional.
The subject of assay [19] is Staphylococcus aureus. As to the kind of experiment: Bactericidal activity against Staphylococcus aureus ATCC25923 assessed as reduction in number of colony forming units incubated for 24 hrs followed by re-plating and reincubation on tryptic soy agar plate for 24 hrs. Type of assay: functional.
In assay [20] the test system is Staphylococcus aureus. As to the kind of experiment: Bactericidal activity against Staphylococcus aureus clinical isolate assessed as reduction in number of colony forming units at 2XMIC incubated for 12 hrs by Time-kill assay. Type of assay: functional.
The test system of assay [21] is Staphylococcus aureus. The assay can be described thus: Potency index, ratio of PC190723 MIC to test compound MIC for antibacterial activity against methicillin-resistant Staphylococcus aureus ATCC43300 incubated for 24 hrs by CLSI-based broth microdilution method. Type of assay: functional.
Assay [22] has as its system Staphylococcus aureus. The assay can be described thus: Bacteriostatic activity against penicillin-resistant Staphylococcus aureus assessed as ratio of MBC to MIC. Type of assay: functional.
Assay [23] has as its system Staphylococcus aureus. The assay can be described thus: Antibacterial activity against Staphylococcus aureus clinical isolate incubated for 24 hrs by CLSI-based broth microdilution method. The class given is functional.
The subject of the next assay is Escherichia coli. The assay can be described thus: Antibacterial activity against Escherichia coli ATCC25922 incubated for 24 hrs by CLSI-based broth microdilution method. The class given is functional. The following applies: ATCC 25922.
For assay [24], the system named is Bacillus subtilis. The assay can be described thus: Inhibition of FtsZ in Bacillus subtilis ATCC9372 assessed as inhibition of bacterial cell elongation by measuring bacterial cell length at 0.25 ug/ml incubated for 18 hrs by phase contrast microscopic analysis (reference value: 2.28 +/- 0.29 um). The following applies: dose 0.25 µg/ml. A digest of the protocol:
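Compound at 0.25 μg/mL, compared with untreated cells, imaged by microscopy. For B. subtilis ATCC9372, cell length was measured (n = 15). For S. aureus ATCC CI, cell diameter was measured (n = 15). Mean and SD were reported.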

A further assay concerns Bacillus pumilus. As to the kind of experiment: Antibacterial activity against Bacillus pumilus CMCC63202 incubated for 24 hrs by CLSI-based broth microdilution method. The class given is functional.
For assay [25], the system named is Staphylococcus aureus. The assay can be described thus: In-vivo antibacterial activity against Staphylococcus aureus infected in KM mouse model assessed as reduction in bacterial load in blood at 10 mg/kg, iv administered thrice daily and measured after 48 hrs. The class given is functional, organism-based. The method, boiled down:
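Groups of four KM mice (average 20 g) were infected i.v. with 8.5 × 10⁸ CFU of a clinical S. aureus isolate resistant to CIP and ERY, in 0.15 mL saline. Treatment was 10 mg/kg i.v. three times daily. Vehicle was 2% DMAC, 30% PEG400/PG (1:1) and 5% HPβCD in water; vehicle and LIN arms were included. At 48 h, retro-orbital blood (0.1 mL) was plated on TSA for CFU counts.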

Assay [26] has as its system Staphylococcus aureus. As to the kind of experiment: Potency index, ratio of linezolid MIC to test compound MIC for antibacterial activity against methicillin-resistant Staphylococcus aureus ATCC43300 incubated for 24 hrs by CLSI-based broth microdilution method. The class given is functional.
Another assay deals with HeLa. The assay can be described thus: Cytotoxicity against human Hela cells assessed as reduction in cell viability incubated for 48 hrs by MTT assay. The class given is cell-based. A digest of the protocol: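 HeLa (human cervical cancer) cells were exposed continuously for 48 h, and viability was read by MTT.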
Assay [27] deals with Staphylococcus aureus. As to the kind of experiment: Bactericidal activity against Staphylococcus aureus clinical isolate assessed as reduction in number of colony forming units at 0.5 times MIC incubated for 24 hrs by Time-kill assay. The class given is functional, organism-based.

Converted amounts (≈) assume the structure as drawn. The source made the active and inactive calls. The calls are words filed in the database; no cut-off is given here.

As to `CCCCc1ccc(C2=NOC(COc3ccc(F)c(C(N)=O)c3F)C2)cc1` (configuration not stated), the MIC against Staphylococcus aureus [1] was 0.5 µg/mL (≈ 1.29 µM); against Bacillus subtilis [4], 0.5 µg/mL (≈ 1.29 µM); against Pseudomonas aeruginosa it was greater than 64 µg/mL; in the assay on Staphylococcus aureus [9], 0.5 µg/mL (≈ 1.29 µM); against Staphylococcus aureus [11], 0.25 µg/mL (≈ 0.644 µM); in the assay with Staphylococcus aureus [23], 0.5 µg/mL (≈ 1.29 µM). The MIC is greater than 64 µg/mL against Escherichia coli and no more than 0.125 µg/mL with Bacillus pumilus. The MBC worked out at 0.5 µg/mL (≈ 1.29 µM) in the assay with Staphylococcus aureus [2], 1 µg/mL (≈ 2.57 µM) with Staphylococcus aureus [13], 0.5 µg/mL (≈ 1.29 µM) in the assay on Staphylococcus aureus [18] and 0.5 µg/mL (≈ 1.29 µM) in the assay with Staphylococcus aureus [19]. For the same compound, the Ratio is 64 in the assay with Staphylococcus aureus [3]; 1 in the assay with Staphylococcus aureus [7]; 2 in the assay on Staphylococcus aureus [8]; 2 in the assay with Staphylococcus aureus [15]; 2 in the assay with Staphylococcus aureus [16]; 1 in the assay with Staphylococcus aureus [17]. For the same compound, the Ratio in the assay with Staphylococcus aureus [21] came out at 4; in the assay with Staphylococcus aureus [22], 2; in the assay on Staphylococcus aureus [26] it was 8. In the assay with Bacillus subtilis [5], the inhibition entry is “Dose-dependent effect”. Further, the Activity in the assay with Staphylococcus aureus [6], in the assay on Staphylococcus aureus [10] and with Staphylococcus aureus [20] was <1 10^3CFU/ml each time. Also, the “FtsZ polymerization increase (active/inactive call)” value with Bacillus subtilis [12] is “Active”. Moreover, the cell diameter in the assay on Staphylococcus aureus [14] was determined as 2.41 µm. In the assay with Bacillus subtilis [24], the cell length is 29.3 µm. Further, the outcome in the assay with Staphylococcus aureus [25] and with Staphylococcus aureus [27] was Active. Besides, the IC50 in the assay with HeLa is greater than 64 µg/mL.

`CC[C@H]1OC(=O)[C@H](C)[C@@H](O[C@H]2C[C@@](C)(OC)[C@@H](O)[C@H](C)O2)[C@H](C)[C@@H](O[C@@H]2O[C@H](C)C[C@H](N(C)C)[C@H]2O)[C@](C)(OC)C[C@@H](C)C(=O)[C@H](C)[C@@H](O)[C@]1(C)O` [CLARITHROMYCIN]: the MBC result in the assay on Staphylococcus aureus [2], in the assay with Staphylococcus aureus [13] and in the assay on Staphylococcus aureus [18] was “inactive” in each case. In addition, the Ratio in the assay on Staphylococcus aureus [7] was determined as 32. The Ratio entry in the assay with Staphylococcus aureus [8], with Staphylococcus aureus [17] and in the assay on Staphylococcus aureus [22] was “inactive” each time. In addition, the figures for the MIC in the assay on Staphylococcus aureus [9], in the assay on Staphylococcus aureus [11] and against Staphylococcus aureus [23] were 0.125 µg/mL (≈ 0.167 µM), greater than 64 µg/mL and greater than 64 µg/mL, respectively. Besides, in the assay on Staphylococcus aureus [19], the MBC amounted to 4 µg/mL (≈ 5.35 µM).

The values are drawn from ChEMBL document CHEMBL4665863 (Bioorg Med Chem, 2020).
